Results reported in ChEMBL document CHEMBL1126270, “Synthesis of 3-[(2,3-dihydro-1,1,3-trioxo-1,2-benzisothiazol-2-yl)alkyl] 1,4-dihydropyridine-3,5-dicarboxylate derivatives as calcium channel modulators” (J Med Chem, 1992).
pIC50: −log10 of the molar value.

Legend:
Oryctolagus cuniculus [1] = organism: Oryctolagus cuniculus; assay: Blockade of calcium-evoked contractions evaluated in depolarized rabbit aortic strips; assay type: functional; conditions: Aorta
Outline: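 Male New Zealand rabbit thoracic aorta, helicoidal strips, 2.5 g preload, Krebs–bicarbonate, 37 °C, 95% O2/5% CO2, pH 7.4. After 1 h equilibration, depolarized with 35 mM K+; 1.5 mM Ca2+ added 10 min later, repeated until reproducible. Compound at increasing concentrations from 20 min before and during Ca2+ addition; responses normalized to initial tension; IC50 by Finney method.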

Oryctolagus cuniculus [2] = organism: Oryctolagus cuniculus; assay: Relative potency evaluated (relative potency = IC50 of compound / IC50 of nifedipine) in rabbit; assay type: functional
Oryctolagus cuniculus [3] = organism: Oryctolagus cuniculus; assay: Recovery of the initial contraction of rabbit aortic strips, blocked at 10e-7 M concentration.; conditions: Aorta
[4] = biological target: T1, Voltage-dependent L-type calcium channel subunit alpha-1C (Oryctolagus cuniculus, UniProt P15381); assay: Selectivity index was measured as the IC50 needed to depress the heart beat divided by IC50 needed to block [Ca2+] contractions in rabbit aortic strips; assay type: functional, tissue-based, Aorta
T1 sequence (P15381 whole entry): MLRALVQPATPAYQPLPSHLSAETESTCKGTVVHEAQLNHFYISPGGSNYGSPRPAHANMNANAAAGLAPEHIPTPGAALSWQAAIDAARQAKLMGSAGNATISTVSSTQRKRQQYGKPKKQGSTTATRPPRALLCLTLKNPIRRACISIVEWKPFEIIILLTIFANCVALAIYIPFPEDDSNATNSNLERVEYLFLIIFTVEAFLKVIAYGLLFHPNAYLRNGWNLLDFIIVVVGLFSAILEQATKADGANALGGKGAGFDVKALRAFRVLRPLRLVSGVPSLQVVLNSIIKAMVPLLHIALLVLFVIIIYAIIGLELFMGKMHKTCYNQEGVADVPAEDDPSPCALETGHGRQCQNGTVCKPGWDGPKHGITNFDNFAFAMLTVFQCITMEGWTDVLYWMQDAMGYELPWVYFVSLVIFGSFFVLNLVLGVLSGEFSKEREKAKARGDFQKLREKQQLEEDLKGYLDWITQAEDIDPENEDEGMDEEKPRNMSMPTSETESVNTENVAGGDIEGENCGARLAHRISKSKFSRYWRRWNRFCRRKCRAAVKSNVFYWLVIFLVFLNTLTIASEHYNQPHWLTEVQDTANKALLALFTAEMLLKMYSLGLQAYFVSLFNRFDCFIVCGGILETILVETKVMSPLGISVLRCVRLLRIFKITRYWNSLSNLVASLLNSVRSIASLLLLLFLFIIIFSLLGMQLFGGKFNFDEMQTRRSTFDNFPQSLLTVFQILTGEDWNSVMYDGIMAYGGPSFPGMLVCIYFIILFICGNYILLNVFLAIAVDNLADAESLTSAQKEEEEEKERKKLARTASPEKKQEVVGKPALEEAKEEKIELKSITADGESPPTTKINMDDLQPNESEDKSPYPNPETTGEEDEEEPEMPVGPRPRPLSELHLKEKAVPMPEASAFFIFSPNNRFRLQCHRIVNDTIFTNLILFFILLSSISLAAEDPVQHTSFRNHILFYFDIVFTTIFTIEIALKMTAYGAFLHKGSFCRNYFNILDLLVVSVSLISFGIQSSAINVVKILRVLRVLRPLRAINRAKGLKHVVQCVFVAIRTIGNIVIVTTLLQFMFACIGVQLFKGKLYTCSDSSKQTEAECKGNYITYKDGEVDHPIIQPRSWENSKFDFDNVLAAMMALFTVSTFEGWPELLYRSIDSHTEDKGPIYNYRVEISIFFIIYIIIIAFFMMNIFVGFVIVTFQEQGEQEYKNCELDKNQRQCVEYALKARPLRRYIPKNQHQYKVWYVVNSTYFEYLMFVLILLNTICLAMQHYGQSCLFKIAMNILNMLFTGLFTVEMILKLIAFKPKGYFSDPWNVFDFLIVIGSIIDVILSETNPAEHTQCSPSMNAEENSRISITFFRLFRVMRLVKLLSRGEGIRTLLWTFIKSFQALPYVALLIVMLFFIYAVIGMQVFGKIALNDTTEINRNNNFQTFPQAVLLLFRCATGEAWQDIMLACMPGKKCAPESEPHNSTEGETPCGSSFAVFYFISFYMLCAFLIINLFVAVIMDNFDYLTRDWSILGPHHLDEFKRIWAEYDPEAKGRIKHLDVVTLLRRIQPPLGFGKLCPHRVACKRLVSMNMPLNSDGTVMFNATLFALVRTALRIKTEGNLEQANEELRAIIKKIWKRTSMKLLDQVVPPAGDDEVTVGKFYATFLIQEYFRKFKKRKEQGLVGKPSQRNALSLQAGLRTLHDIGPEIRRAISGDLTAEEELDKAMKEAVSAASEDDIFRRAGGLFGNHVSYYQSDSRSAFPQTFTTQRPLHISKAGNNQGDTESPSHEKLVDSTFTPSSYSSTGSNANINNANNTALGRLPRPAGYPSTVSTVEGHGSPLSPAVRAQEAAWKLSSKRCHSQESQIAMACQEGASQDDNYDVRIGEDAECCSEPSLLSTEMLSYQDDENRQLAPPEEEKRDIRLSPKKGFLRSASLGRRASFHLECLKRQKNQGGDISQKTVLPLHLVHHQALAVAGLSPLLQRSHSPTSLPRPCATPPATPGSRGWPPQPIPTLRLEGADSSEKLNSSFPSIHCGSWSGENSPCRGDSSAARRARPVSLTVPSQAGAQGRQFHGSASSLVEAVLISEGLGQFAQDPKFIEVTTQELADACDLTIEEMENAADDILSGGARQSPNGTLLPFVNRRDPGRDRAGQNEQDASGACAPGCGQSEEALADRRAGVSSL

Oryctolagus cuniculus [5] = organism: Oryctolagus cuniculus; assay: Inhibition of electrically stimulated rabbit left atria contraction.; assay type: functional
Outline: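 Rabbit left atria electrically driven (1 Hz, 10 ms, twice threshold voltage), equilibrated 1–1.5 h. Compounds added cumulatively (10^-10–10^-6 M), diluted from DMSO stocks into Krebs–Henseleit, final DMSO <0.1%. Isometric force recorded; IC50 from contractile force relative to initial control values, with 95% confidence limits.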

[6] = biological target: T1, Voltage-dependent L-type calcium channel subunit alpha-1C; assay: Blockade of calcium-evoked contractions in depolarized aortic strips; assay type: functional, tissue-based, Aorta
Oryctolagus cuniculus [7] = organism: Oryctolagus cuniculus; assay: Relative potency was evaluated. (relative potency = IC50 of compound / IC50 of nifedipine); assay type: functional

Compound	pIC50 (Oryctolagus cuniculus [1])	Relative potency (Oryctolagus cuniculus [2])	also measured
CC1=NC(C)=C(C(=O)OCCCN2C(=O)c3ccccc3S2(=O)=O)C(c2ccccc2[N+](=O)[O-])/C1=C(\O)OCC1CCCO1 (stereo unspecified)	8.17	0.4	–
COCCO/C(O)=C1\C(C)=NC(C)=C(C(=O)OCCCN2C(=O)c3ccccc3S2(=O)=O)C1c1ccccc1C(F)(F)F (stereo unspecified)	8.85	2.1	Recovery (Oryctolagus cuniculus [3]): 18.3%; Selectivity index [4]: 16; pIC50 (Oryctolagus cuniculus [5]): 7.66
COCCO/C(O)=C1\C(C)=NC(C)=C(C(=O)OCN2C(=O)c3ccccc3S2(=O)=O)C1c1cccc(Cl)c1Cl (stereo unspecified)	–	–	pIC50 [6]: 8.54; Relative potency (Oryctolagus cuniculus [7]): 1
CC1=NC(C)=C(C(=O)OCCN2C(=O)c3ccccc3S2(=O)=O)C(c2ccccc2C(F)(F)F)/C1=C(\O)OCC1CCCO1 (stereo unspecified)	8.60	1.2	–
CO/C(O)=C1\C(C)=NC(C)=C(C(=O)OCCCN2C(=O)c3ccccc3S2(=O)=O)C1c1ccccc1Cl (stereo unspecified)	8.74	1.6	Recovery (Oryctolagus cuniculus [3]): 6.05%; Selectivity index [4]: 77; pIC50 (Oryctolagus cuniculus [5]): 6.85
COCCO/C(O)=C1\C(C)=NC(C)=C(C(=O)OCCN2C(=O)c3ccccc3S2(=O)=O)C1c1cccc(Cl)c1Cl (stereo unspecified)	8.15	0.4	–
CC1=NC(C)=C(C(=O)OCCN2C(=O)c3ccccc3S2(=O)=O)C(c2ccccc2Cl)/C1=C(\O)OC(C)C (stereo unspecified)	8.51	0.9	–
CO/C(O)=C1\C(C)=NC(C)=C(C(=O)OCN2C(=O)c3ccccc3S2(=O)=O)C1c1cccc([N+](=O)[O-])c1 (stereo unspecified)	–	–	pIC50 [6]: 7.82; Relative potency (Oryctolagus cuniculus [7]): 0.2
CC1=NC(C)=C(C(=O)OCCCN2C(=O)c3ccccc3S2(=O)=O)C(c2ccccc2C(F)(F)F)/C1=C(\O)OCC1CCCO1 (stereo unspecified)	8.43	0.8	–
CC1=NC(C)=C(C(=O)OCCCN2C(=O)c3ccccc3S2(=O)=O)C(c2ccccc2Cl)/C1=C(\O)OCC1CCCO1 (stereo unspecified)	8.15	0.4	–
CCO/C(O)=C1\C(C)=NC(C)=C(C(=O)OCCN2C(=O)c3ccccc3S2(=O)=O)C1c1cccc([N+](=O)[O-])c1 (stereo unspecified)	8.59	1.1	–
CC1=NC(C)=C(C(=O)OCCN2C(=O)c3ccccc3S2(=O)=O)C(c2cccc(Cl)c2Cl)/C1=C(\O)OCC1CCCO1 (stereo unspecified)	8.68	1.4	–
CC1=NC(C)=C(C(=O)OCN2C(=O)c3ccccc3S2(=O)=O)C(c2ccccc2C(F)(F)F)/C1=C(\O)OCC1CCCCO1 (stereo unspecified)	–	–	pIC50 [6]: 8.44; Relative potency (Oryctolagus cuniculus [7]): 0.8
CC1=NC(C)=C(C(=O)OCCN2C(=O)c3ccccc3S2(=O)=O)C(c2ccccc2C(F)(F)F)/C1=C(\O)OCC1CCCCO1 (stereo unspecified)	7.59	0.1	–
CC1=NC(C)=C(C(=O)OCCCN2C(=O)c3ccccc3S2(=O)=O)C(c2cccc([N+](=O)[O-])c2)/C1=C(\O)OCC1CCCO1 (stereo unspecified)	7.98	0.3	–
COCCO/C(O)=C1\C(C)=NC(C)=C(C(=O)OCCN2C(=O)c3ccccc3S2(=O)=O)C1c1ccccc1Cl (stereo unspecified)	7.64	0.1	Recovery (Oryctolagus cuniculus [3]): 0.5%
CC1=NC(C)=C(C(=O)OCCN2C(=O)c3ccccc3S2(=O)=O)C(c2cccc(Cl)c2Cl)/C1=C(\O)OCC1CCCCO1 (stereo unspecified)	7.95	0.3	–
CC1=NC(C)=C(C(=O)OCCCN2C(=O)c3ccccc3S2(=O)=O)C(c2ccccc2Cl)/C1=C(\O)OC(C)C (stereo unspecified)	8.89	2.2	Selectivity index [4]: 37; pIC50 (Oryctolagus cuniculus [5]): 7.32
CCO/C(O)=C1\C(C)=NC(C)=C(C(=O)OCCCN2C(=O)c3ccccc3S2(=O)=O)C1c1ccccc1C(F)(F)F (stereo unspecified)	9.10	3.6	Recovery (Oryctolagus cuniculus [3]): 1.2%; Selectivity index [4]: 163; pIC50 (Oryctolagus cuniculus [5]): 6.91
CCCO/C(O)=C1\C(C)=NC(C)=C(C(=O)OCN2C(=O)c3ccccc3S2(=O)=O)C1c1cccc([N+](=O)[O-])c1 (stereo unspecified)	–	–	pIC50 [6]: 7.19; Relative potency (Oryctolagus cuniculus [7]): <0.1
CC1=NC(C)=C(C(=O)OCN2C(=O)c3ccccc3S2(=O)=O)C(c2ccccc2[N+](=O)[O-])/C1=C(\O)OCC1CCCCO1 (stereo unspecified)	–	–	pIC50 [6]: 7.60; Relative potency (Oryctolagus cuniculus [7]): 0.1
CC1=NC(C)=C(C(=O)OCCCN2C(=O)c3ccccc3S2(=O)=O)C(c2ccccc2[N+](=O)[O-])/C1=C(\O)OCC1CCCCO1 (stereo unspecified)	7.94	0.3	–
CO/C(O)=C1\C(C)=NC(C)=C(C(=O)OCCCN2C(=O)c3ccccc3S2(=O)=O)C1c1ccccc1[N+](=O)[O-] (stereo unspecified)	8.82	1.9	Recovery (Oryctolagus cuniculus [3]): 18.8%; Selectivity index [4]: 80; pIC50 (Oryctolagus cuniculus [5]): 6.92
CC1=NC(C)=C(C(=O)OCN2C(=O)c3ccccc3S2(=O)=O)C(c2cccc([N+](=O)[O-])c2)/C1=C(\O)OCC1CCCCO1 (stereo unspecified)	–	–	pIC50 [6]: 7.88; Relative potency (Oryctolagus cuniculus [7]): 0.2
COCCO/C(O)=C1\C(C)=NC(C)=C(C(=O)OCCCN2C(=O)c3ccccc3S2(=O)=O)C1c1ccccc1Cl (stereo unspecified)	8.54	1	–

Compound	pIC50 (Oryctolagus cuniculus [1])	Relative potency (Oryctolagus cuniculus [2])	also measured
CC1=NC(C)=C(C(=O)OCCCN2C(=O)c3ccccc3S2(=O)=O)C(c2ccccc2C(F)(F)F)/C1=C(\O)OC(C)C (stereo unspecified)	8.57	1.1	–
CC1=NC(C)=C(C(=O)OCCN2C(=O)c3ccccc3S2(=O)=O)C(c2ccccc2[N+](=O)[O-])/C1=C(\O)OC(C)(C)C (stereo unspecified)	9.15	4.1	Recovery (Oryctolagus cuniculus [3]): 0.2%; Selectivity index [4]: 41; pIC50 (Oryctolagus cuniculus [5]): 7.55
CCO/C(O)=C1\C(C)=NC(C)=C(C(=O)OCCN2C(=O)c3ccccc3S2(=O)=O)C1c1ccccc1Cl (stereo unspecified)	8.00	0.3	–
CCO/C(O)=C1\C(C)=NC(C)=C(C(=O)OCCCN2C(=O)c3ccccc3S2(=O)=O)C1c1ccccc1[N+](=O)[O-] (stereo unspecified)	8.59	1.1	–
CO/C(O)=C1\C(C)=NC(C)=C(C(=O)OCCCN2C(=O)c3ccccc3S2(=O)=O)C1c1cccc([N+](=O)[O-])c1 (stereo unspecified)	8.59	1.1	–
CCO/C(O)=C1\C(C)=NC(C)=C(C(=O)OCCN2C(=O)c3ccccc3S2(=O)=O)C1c1cccc(Cl)c1Cl (stereo unspecified)	8.40	0.7	–
CC1=NC(C)=C(C(=O)OCCCN2C(=O)c3ccccc3S2(=O)=O)C(c2cccc(Cl)c2Cl)/C1=C(\O)OCC1CCCCO1 (stereo unspecified)	8.40	0.7	–
CC1=NC(C)=C(C(=O)OCN2C(=O)c3ccccc3S2(=O)=O)C(c2cccc([N+](=O)[O-])c2)/C1=C(\O)OC(C)(C)C (stereo unspecified)	–	–	pIC50 [6]: 8.11; Relative potency (Oryctolagus cuniculus [7]): 0.4
CC1=NC(C)=C(C(=O)OCCN2C(=O)c3ccccc3S2(=O)=O)C(c2ccccc2Cl)/C1=C(\O)OCC1CCCO1 (stereo unspecified)	8.46	0.8	–
CC1=NC(C)=C(C(=O)OCCCN2C(=O)c3ccccc3S2(=O)=O)C(c2cccc(Cl)c2Cl)/C1=C(\O)OC(C)(C)C (stereo unspecified)	8.51	0.2	–
COCCO/C(O)=C1\C(C)=NC(C)=C(C(=O)OCCN2C(=O)c3ccccc3S2(=O)=O)C1c1cccc([N+](=O)[O-])c1 (stereo unspecified)	7.54	0.1	–
CC1=NC(C)=C(C(=O)OCN2C(=O)c3ccccc3S2(=O)=O)C(c2ccccc2Cl)/C1=C(\O)OCC1CCCO1 (stereo unspecified)	–	–	pIC50 [6]: 8.00; Relative potency (Oryctolagus cuniculus [7]): 0.3
CO/C(O)=C1\C(C)=NC(C)=C(C(=O)OCN2C(=O)c3ccccc3S2(=O)=O)C1c1cccc(Cl)c1Cl (stereo unspecified)	–	–	pIC50 [6]: 8.29; Relative potency (Oryctolagus cuniculus [7]): 0.6
CCO/C(O)=C1\C(C)=NC(C)=C(C(=O)OCCCN2C(=O)c3ccccc3S2(=O)=O)C1c1cccc([N+](=O)[O-])c1 (stereo unspecified)	8.72	1.5	–
CO/C(O)=C1\C(C)=NC(C)=C(C(=O)OCCN2C(=O)c3ccccc3S2(=O)=O)C1c1cccc([N+](=O)[O-])c1 (stereo unspecified)	7.40	0.1	–
CO/C(O)=C1\C(C)=NC(C)=C(C(=O)OCN2C(=O)c3ccccc3S2(=O)=O)C1c1ccccc1[N+](=O)[O-] (stereo unspecified)	–	–	pIC50 [6]: 7.51; Relative potency (Oryctolagus cuniculus [7]): 0.1
CC1=NC(C)=C(C(=O)OCCCN2C(=O)c3ccccc3S2(=O)=O)C(c2cccc([N+](=O)[O-])c2)/C1=C(\O)OC(C)C (stereo unspecified)	9.00	2.9	Recovery (Oryctolagus cuniculus [3]): 1.6%; Selectivity index [4]: 205; pIC50 (Oryctolagus cuniculus [5]): 6.68
CC1=NC(C)=C(C(=O)OCCCN2C(=O)c3ccccc3S2(=O)=O)C(c2ccccc2Cl)/C1=C(\O)OCC1CCCCO1 (stereo unspecified)	8.15	0.4	–
CCO/C(O)=C1\C(C)=NC(C)=C(C(=O)OCN2C(=O)c3ccccc3S2(=O)=O)C1c1cccc([N+](=O)[O-])c1 (stereo unspecified)	–	–	pIC50 [6]: 8.48; Relative potency (Oryctolagus cuniculus [7]): 0.1
COCCO/C(O)=C1\C(C)=NC(C)=C(C(=O)OCCCN2C(=O)c3ccccc3S2(=O)=O)C1c1ccccc1[N+](=O)[O-] (stereo unspecified)	8.57	1.1	–
COCCO/C(O)=C1\C(C)=NC(C)=C(C(=O)OCCCN2C(=O)c3ccccc3S2(=O)=O)C1c1cccc([N+](=O)[O-])c1 (stereo unspecified)	8.17	0.4	–
COCCO/C(O)=C1\C(C)=NC(C)=C(C(=O)OCCN2C(=O)c3ccccc3S2(=O)=O)C1c1ccccc1C(F)(F)F (stereo unspecified)	8.85	2.1	–
CO/C(O)=C1\C(C)=NC(C)=C(C(=O)OCCN2C(=O)c3ccccc3S2(=O)=O)C1c1cccc(Cl)c1Cl (stereo unspecified)	7.76	0.2	–
CCO/C(O)=C1\C(C)=NC(C)=C(C(=O)OCCCN2C(=O)c3ccccc3S2(=O)=O)C1c1ccccc1Cl (stereo unspecified)	8.41	0.7	–
CC1=NC(C)=C(C(=O)OCCN2C(=O)c3ccccc3S2(=O)=O)C(c2ccccc2Cl)/C1=C(\O)OC(C)(C)C (stereo unspecified)	8.35	0.6	–
